According to article PMC4721940 (Journal of enzyme inhibition and medicinal chemistry, 2015):
pKi: −log10 of the molar value.

How the values were obtained:
[1] = target: T1, human neutrophil elastase (HNE) (Homo sapiens, UniProt P08246); experiment: HNE inhibition assay; assay type: biochemical
T1 sequence (P08246 30-247 limits assumed): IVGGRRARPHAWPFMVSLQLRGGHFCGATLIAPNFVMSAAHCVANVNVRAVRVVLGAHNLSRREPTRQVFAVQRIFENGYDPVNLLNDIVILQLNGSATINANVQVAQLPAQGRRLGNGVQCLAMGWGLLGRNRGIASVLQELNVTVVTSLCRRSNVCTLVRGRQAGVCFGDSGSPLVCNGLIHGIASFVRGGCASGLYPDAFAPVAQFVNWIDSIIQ
Method in brief: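 Human neutrophil elastase (20 mU/mL) in 200 mM Tris-HCl pH 7.5 with 0.01% BSA and 0.05% Tween-20, pre-incubated 5 min with test compound (DMSO final 1%). Started with 25 μM MeOSuc-Ala-Ala-Pro-Val-AMC. Fluorescence (ex 355/em 460 nm) read every 30 s for 10 min at 25 °C.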

[2] = Spontaneous hydrolysis in phosphate buffer; assay type: physicochemical; conditions: after 60 min in aqueous buffer, absorbance at 325 nm
Method in brief: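 Test compound in 0.05 M phosphate buffer, pH 7.3, at 25 °C. Absorbance at each compound's absorption maximum read over time until no further decrease (A∞). k′ taken from the slope of log(At–A∞) vs time; t1/2 = 0.693/k′.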

HNE = target: T2, HNE (Homo sapiens, UniProt P08246); experiment: Reactivation of the HNE–inhibitor complex after ultrafiltration; assay type: biochemical; conditions: 25 μM inhibitor, data not shown
T2 sequence (P08246 30-247 limits assumed): T1 sequence (P08246 30-247 limits assumed)

[3] = target: T1, human neutrophil elastase (HNE); experiment: HNE inhibition constant; assay type: biochemical
Stability in human serum = assay type: in vitro ADME; conditions: 25 °C
Method in brief: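 Serum prepared by clotting fresh human blood 1 h at room temperature. Test compound (10 mM DMSO stock) added to serum and incubated at 25 °C. Timed aliquots quenched in acetonitrile and centrifuged 5 min at 10 000g. Analysed by RP-HPLC: C18 column, acetonitrile/water 65/35 with 0.1% TFA, 1 mL/min, 40 °C, diode-array detection 200–300 nm. Remaining compound calculated from peak area.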

For `Cc1cccc(C(=O)N2NCC(O)c3ccccc32)c1` (stereo not drawn) [Compound 19, (4-Hydroxy-3,4-dihydrocinnolin-1(2H)-yl)(m-tolyl)meyhanone], the “HNE inhibitory activity (in words)” value [1] was “completely devoid of activity”.

With `Cc1cccc(C(=O)n2nc(C(=O)O)c(=O)c3ccccc32)c1` [Compound 8, 1-(3-Methylbenzoyl)-4-oxo-1,4-dihydrocinnoline-3-carboxylic acid] the “HNE inhibitory activity (in words)” value [1] was “loss of activity”.

In the case of `CCOC(=O)c1nn(Cc2cccc(C)c2)c2ccccc2c1=O` [Compound 6, Ethyl 1-(3-methylbenzyl)-4-oxo-1,4-dihydrocinnoline-3-carboxylate], the “HNE inhibitory activity (in words)” value [1] was “completely inactive”.

With `Cc1cccc(C(=O)n2ncc(=O)c3cc([N+](=O)[O-])ccc32)c1` [Compound 21a, 1-(3-Methylbenzoyl)-6-nitrocinnolin-4(1H)-one] the Extent of hydrolysis [2] was “hydrolyzed almost completely”.

With `Cc1cccc(C(=O)n2ncc(=O)c3ccccc32)c1` [Compound 18a, 1-(3-Methylbenzoyl)cinnolin-4(1H)-one] the “Recovery of HNE activity after removing free inhibitor” value (HNE) was “fully reversible”, the pKi [3] was 7.12 and the “Type of HNE inhibition” value ([3]; double-reciprocal Lineweaver–Burk plots) was “competitive inhibitors”. The “percent of initial compound remaining” value (Stability in human serum; 5 min of incubation) was < 3% and the compound remaining (Stability in human serum; after 10 min) was “essentially no detectable compounds”.

In the case of `CCOC(=O)c1nn(C)c2ccccc2c1=O` [Compound 5, Ethyl 1-methyl-4-oxo-1,4-dihydrocinnoline-3-carboxylate], the “HNE inhibitory activity (in words)” value [1] was “completely inactive”.

For `Cc1cccc(C(=O)n2nc(-c3ccccc3)c(=O)c3ccccc32)c1` [Compound 11a, 1-(3-Methylbenzoyl)-3-phenylcinnolin-4(1H)-one], the “HNE inhibitory activity (in words)” value [1] was “loss of activity”.

With `Cc1cccc(C(=O)n2nc(CO)c(=O)c3ccccc32)c1` [Compound 11d, 3-(Hydroxymethyl)-1-(3-methylbenzoyl)cinnolin-4(1H)-one] the “HNE inhibitory activity (in words)” value [1] was “loss of activity”.
